What was measured:
[1] = molecular target: NUAK family SNF1-like kinase 2 (Homo sapiens) (UniProt Q9H093); assay: Inhibition of human SNARK (22 to 333 amino acid residues) assessed as enzyme activity at 10 uM by KINOMEScan assay; parameters: scale not given: the % may be the effect or the level left
Summary of the method: (§1)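 Single-concentration competition binding screen (KINOMEscan) across a 100-kinase panel at 10 μM. Primary binding read-out is reported as % of control: (test signal − positive-control signal)/(negative-control signal − positive-control signal) × 100. Lower values indicate stronger binding.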

[2] = molecular target: Casein kinase I isoform delta (Homo sapiens) (UniProt P48730); assay: Inhibition of full length human CSNK1D expressed in bacterial system assessed as enzyme activity at 10 uM by KINOMEScan assay system assessed as enzyme activity at 10 uM by KINOMEScan assay; parameters: scale not given: the % may be the effect or the level left
Summary of the method: (§2)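 Competition binding screen on a 100-kinase KINOMEscan panel, compound tested at a single 10 μM concentration. Primary binding read-out expressed as % Ctrl = (test compound signal − positive control signal)/(negative control signal − positive control signal) × 100, with lower values meaning stronger binding.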

[3] = molecular target: Inhibitor of nuclear factor kappa-B kinase subunit beta (Homo sapiens) (UniProt O14920); assay: Inhibition of full length human IKK-beta assessed as enzyme activity at 10 uM by KINOMEScan assay; parameters: scale not given: the % may be the effect or the level left; summary of the method: as §2
[4] = molecular target: Serine/threonine-protein kinase pim-1 (Homo sapiens, UniProt P11309); assay: Inhibition of human PIM1 (15 to 313 amino acid residues) expressed in bacterial system assessed as enzyme activity at 10 uM by KINOMEScan assay; parameters: scale not given: the % may be the effect or the level left; summary of the method: as §1
[5] = molecular target: Serine/threonine-protein kinase pim-3 (Homo sapiens) (UniProt Q86V86); assay: Inhibition of PIM3 (unknown origin)
[6] = molecular target: Phosphatidylinositol 4-phosphate 3-kinase C2 domain-containing subunit beta (Homo sapiens) (UniProt O00750); assay: Inhibition of human PIK3C2B (1 to 1634 amino acid residues) assessed as enzyme activity at 10 uM by KINOMEScan assay; parameters: scale not given: the % may be the effect or the level left
Summary of the method: (§3)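 Commercial KINOMEscan binding panel of 100 kinases, test compound at 10 μM. Results are primary-screen binding interactions expressed as % Ctrl = (test compound signal − positive control signal)/(negative control signal − positive control signal) × 100. Lower % Ctrl means stronger binding.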

[7] = molecular target: Rho-associated protein kinase 2 (Homo sapiens) (UniProt O75116); assay: Inhibition of human ROCK2 (1 to 431 amino acid residues) assessed as enzyme activity at 10 uM by KINOMEScan assay; parameters: scale not given: the % may be the effect or the level left; summary of the method: as §1
[8] = system: Serine/threonine-protein kinase B-raf (Homo sapiens), P15056 [V600E]; assay: Inhibition of human BRAF V600E mutant (429 to 741 amino acid residues) assessed as enzyme activity at 10 uM by KINOMEScan assay; parameters: scale not given: the % may be the effect or the level left; summary of the method: as §2
[9] = molecular target: Atypical kinase COQ8A, mitochondrial (Homo sapiens) (UniProt Q8NI60); assay: Inhibition of full length human ADCK3 expressed in bacterial system assessed as enzyme activity at 10 uM by KINOMEScan assay; parameters: scale not given: the % may be the effect or the level left; summary of the method: as §3
[10] = molecular target: Mitogen-activated protein kinase 8 (Homo sapiens) (UniProt P45983); assay: Inhibition of full length human JNK1 assessed as enzyme activity at 10 uM by KINOMEScan assay; parameters: scale not given: the % may be the effect or the level left; summary of the method: as §2
[11] = molecular target: Mitogen-activated protein kinase 3 (Homo sapiens) (UniProt P27361); assay: Inhibition of full length human ERK1 expressed in bacterial system assessed as enzyme activity at 10 uM by KINOMEScan assay; parameters: scale not given: the % may be the effect or the level left; summary of the method: as §3
[12] = molecular target: Serine/threonine-protein kinase PLK1 (Homo sapiens) (UniProt P53350); assay: Inhibition of human PLK1 (33 to 325 amino acid residues) assessed as enzyme activity at 10 uM by KINOMEScan assay; parameters: scale not given: the % may be the effect or the level left; summary of the method: as §1
[13] = molecular target: Cyclin-dependent kinase 2 (Homo sapiens) (UniProt P24941); assay: Inhibition of full length human CDK2 expressed in bacterial system assessed as enzyme activity at 10 uM by KINOMEScan assay; parameters: scale not given: the % may be the effect or the level left; summary of the method: as §2
[14] = molecular target: Focal adhesion kinase 1 (Homo sapiens) (UniProt Q05397); assay: Inhibition of human FAK (402 to 696 amino acid residues) assessed as enzyme activity at 10 uM by KINOMEScan assay expressed in bacterial system assessed as enzyme activity at 10 uM by KINOMEScan assay; parameters: scale not given: the % may be the effect or the level left; summary of the method: as §2
[15] = molecular target: Proto-oncogene tyrosine-protein kinase Src (Homo sapiens) (UniProt P12931); assay: Inhibition of human SRC (240 to 536 amino acid residues) expressed in bacterial system assessed as enzyme activity at 10 uM by KINOMEScan assay; parameters: scale not given: the % may be the effect or the level left; summary of the method: as §1
[16] = molecular target: Receptor tyrosine-protein kinase erbB-2 (Homo sapiens) (UniProt P04626); assay: Inhibition of human ERBB2 (646 to 1225 amino acid residues) assessed as enzyme activity at 10 uM by KINOMEScan assay; parameters: scale not given: the % may be the effect or the level left; summary of the method: as §2
[17] = molecular target: Platelet-derived growth factor receptor beta (Homo sapiens) (UniProt P09619); assay: Inhibition of human PDGFRB (582 to 1009 amino acid residues) expressed in bacterial system assessed as enzyme activity at 10 uM by KINOMEScan assay; parameters: scale not given: the % may be the effect or the level left; summary of the method: as §3
[18] = molecular target: Non-receptor tyrosine-protein kinase TYK2 (Homo sapiens) (UniProt P29597); assay: Inhibition of human TYK2 JH1 catalytic domain (877 to 1187 amino acid residues) assessed as enzyme activity at 10 uM by KINOMEScan assay; parameters: scale not given: the % may be the effect or the level left; summary of the method: as §1
[19] = molecular target: Epidermal growth factor receptor (Homo sapiens) (UniProt P00533); assay: Inhibition of human EGFR (669 to 1011 amino acid residues) assessed as enzyme activity at 10 uM by KINOMEScan assay expressed in bacterial system assessed as enzyme activity at 10 uM by KINOMEScan assay; parameters: scale not given: the % may be the effect or the level left; summary of the method: as §3
[20] = molecular target: Angiopoietin-1 receptor (Homo sapiens) (UniProt Q02763); assay: Inhibition of human TIE2 (804 to 1112 amino acid residues) expressed in bacterial system assessed as enzyme activity at 10 uM by KINOMEScan assay; parameters: scale not given: the % may be the effect or the level left; summary of the method: as §1
[21] = molecular target: Protein kinase C epsilon type (Homo sapiens) (UniProt Q02156); assay: Inhibition of human PRKCE (378 to 737 amino acid residues) assessed as enzyme activity at 10 uM by KINOMEScan assay; parameters: scale not given: the % may be the effect or the level left; summary of the method: as §1
[22] = molecular target: Tyrosine-protein kinase JAK2 (Homo sapiens) (UniProt O60674); assay: Inhibition of human JAK2 JH1 catalytic domain (829 to 1132 amino acid residues) assessed as enzyme activity at 10 uM by KINOMEScan assay; parameters: scale not given: the % may be the effect or the level left; summary of the method: as §2
[23] = molecular target: TGF-beta receptor type-1 (Homo sapiens) (UniProt P36897); assay: Inhibition of human TGFBR1 (179 to 503 amino acid residues) expressed in bacterial system assessed as enzyme activity at 10 uM by KINOMEScan assay; parameters: scale not given: the % may be the effect or the level left; summary of the method: as §3
[24] = molecular target: Fibroblast growth factor receptor 3 (Homo sapiens) (UniProt P22607); assay: Inhibition of human FGFR3 (442 to 771 amino acid residues) assessed as enzyme activity at 10 uM by KINOMEScan assay expressed in bacterial system assessed as enzyme activity at 10 uM by KINOMEScan assay; parameters: scale not given: the % may be the effect or the level left; summary of the method: as §2
[25] = molecular target: Proto-oncogene tyrosine-protein kinase receptor Ret (Homo sapiens) (UniProt P07949); assay: Inhibition of human RET (713 to 1014 amino acid residues) expressed in bacterial system assessed as enzyme activity at 10 uM by KINOMEScan assay; parameters: scale not given: the % may be the effect or the level left; summary of the method: as §3

With `O=C1C2=C(C(=O)c3c(O)ccc(O)c31)[C@@H](O)[C@@H](O)[C@@H](O)C2` as the molecule, how does the Activity [1] read?
Its Activity is 90%.

What about the Activity [2] of the same molecule?
The Activity was 30%.

What about the Activity [3] of the same molecule?
The Activity was 91%.

What about the Activity [4] of the same molecule?
Its Activity is 34%.

And the % of MOE kinase hits [5]?
Its % of MOE kinase hits is 29%.

What about the Activity [6] of the same molecule?
Its Activity is 100%.

What about the Activity [7] of the same molecule?
The Activity was 77%.

What about the Activity [8] of the same molecule?
Its Activity is 70%.

What about the Activity [9] of the same molecule?
The Activity was 100%.

And the Activity [10]?
Its Activity is 96%.

And the Activity [11]?
The Activity was 100%.

What about the Activity [12] of the same molecule?
The Activity was 96%.

And the Activity [13]?
Its Activity is 92%.

And the Activity [14]?
The Activity was 95%.

What about the Activity [15] of the same molecule?
Its Activity is 91%.

What about the Activity [16] of the same molecule?
Its Activity is 93%.

What about the Activity [17] of the same molecule?
Its Activity is 100%.

And the Activity [18]?
The Activity was 57%.

And the Activity [19]?
Its Activity is 88%.

And the Activity [20]?
The Activity was 89%.

What about the Activity [21] of the same molecule?
Its Activity is 92%.

What about the Activity [22] of the same molecule?
The Activity was 94%.

And the Activity [23]?
Its Activity is 100%.

And the Activity [24]?
Its Activity is 93%.

What about the Activity [25] of the same molecule?
The Activity was 100%.

Source: ChEMBL document CHEMBL3808372, “Identification of quinones as novel PIM1 kinase inhibitors” (Bioorg Med Chem Lett, 2016)
